Reference: paper PMC4339026 (Biopolymers, 2014)

What was measured:
meprin α = molecular target: T1, meprin α (Homo sapiens, UniProt Q16819); assay: Meprin α HTS FRET assay, dose response; assay type: biochemical; conditions: read-out: IC50 Meprin α; selectivity testing; n = 3 Mean ± SD
T1 sequence (Q16819 66-653 limits assumed): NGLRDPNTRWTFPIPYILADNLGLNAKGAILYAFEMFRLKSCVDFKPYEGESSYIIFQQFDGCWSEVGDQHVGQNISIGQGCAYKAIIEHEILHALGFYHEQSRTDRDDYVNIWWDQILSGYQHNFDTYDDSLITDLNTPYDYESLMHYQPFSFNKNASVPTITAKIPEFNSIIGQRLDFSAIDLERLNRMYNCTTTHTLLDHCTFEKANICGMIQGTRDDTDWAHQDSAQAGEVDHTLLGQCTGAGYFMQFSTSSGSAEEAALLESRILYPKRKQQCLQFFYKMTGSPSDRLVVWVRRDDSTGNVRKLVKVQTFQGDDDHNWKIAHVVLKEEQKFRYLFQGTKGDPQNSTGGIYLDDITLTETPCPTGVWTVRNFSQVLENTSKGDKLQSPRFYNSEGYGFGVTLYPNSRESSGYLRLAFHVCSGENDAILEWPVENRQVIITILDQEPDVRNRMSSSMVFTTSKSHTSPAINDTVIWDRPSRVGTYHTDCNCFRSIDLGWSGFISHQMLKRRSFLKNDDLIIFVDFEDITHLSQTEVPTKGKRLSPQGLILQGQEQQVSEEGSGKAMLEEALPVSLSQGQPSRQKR
In short: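 Recombinant human Strep-tagged meprin α was expressed in baculovirus-infected BTI-TN-5B1-4 cells, trypsin-activated, then freed of trypsin. It was used as a 2x solution at 2.6 nM in 50 mM Hepes, 0.01% Brij-35, pH 7.5. Test compound was pre-incubated 30 min at RT, then 2x (MCA)-YVADAPK-(K-ε-DNP) at 20 μM was added for 1 h at RT. Read at ex 324/em 393 nm. 3-fold dilutions in quadruplicate; 4-parameter fit; 0.1% or 1.0% DMSO.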

meprin β = molecular target: T2, meprin β (Homo sapiens, UniProt Q16820); assay: Meprin β HTS FRET assay, dose response; assay type: biochemical
T2 sequence (Q16820 62-614 limits assumed): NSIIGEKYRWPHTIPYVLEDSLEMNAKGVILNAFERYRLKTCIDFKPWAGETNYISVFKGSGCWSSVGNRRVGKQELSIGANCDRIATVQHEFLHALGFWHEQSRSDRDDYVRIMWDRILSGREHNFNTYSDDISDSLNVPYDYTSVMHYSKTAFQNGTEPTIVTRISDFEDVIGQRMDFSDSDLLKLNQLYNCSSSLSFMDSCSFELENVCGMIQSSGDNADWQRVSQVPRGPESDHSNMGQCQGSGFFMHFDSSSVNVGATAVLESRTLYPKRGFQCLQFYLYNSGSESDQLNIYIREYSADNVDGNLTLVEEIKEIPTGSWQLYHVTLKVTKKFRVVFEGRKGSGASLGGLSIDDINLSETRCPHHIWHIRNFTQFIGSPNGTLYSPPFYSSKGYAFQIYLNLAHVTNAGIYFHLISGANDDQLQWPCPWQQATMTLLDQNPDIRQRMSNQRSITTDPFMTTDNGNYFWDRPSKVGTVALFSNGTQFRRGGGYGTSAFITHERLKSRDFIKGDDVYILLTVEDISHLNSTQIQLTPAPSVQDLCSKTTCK
In short: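 Trypsin-activated meprin β (trypsin removed on immobilized ovomucoid) in 50 mM Hepes, 0.01% Brij-35, pH 7.5, added as 2x (0.15 nM) solution. Pin-transferred inhibitor was preincubated 30 min at RT. 2x (20 μM) (MCA)-EDEDED-(K-ε-DNP) was then added, run 1 h at RT, and read at ex 324/em 393 nm. A 3-fold dilution series was run in quadruplicate, and % inhibition was fitted with a 4-parameter equation. DMSO final was 0.1% or 1.0%.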

## O=C(Nc1cc(C(=O)Nc2ccc(S(=O)(=O)O)cc2S(=O)(=O)O)cc(C(=O)Nc2ccc(S(=O)(=O)O)cc2S(=O)(=O)O)c1)Nc1cc(C(=O)Nc2ccc(S(=O)(=O)O)cc2S(=O)(=O)O)cc(C(=O)Nc2ccc(S(=O)(=O)O)cc2S(=O)(=O)O)c1 [NF449, 4,4′,4″,4‴-[Carbonyl-bis[imino-5,1,3-benzenetriylbis-(carbonyl-imino)]]tetrakis(benzene-1,3-disulfonic acid)]
Meprin α
  IC50: > 100000 nM
Meprin β; dose response experiment, data not shown
  meprin β dose response behaviour: did not exhibit the same effect
Meprin β; ratio of IC50 values
  potency differential meprin β versus meprin α: > 1000 fold
  selectivity ratio meprin β versus MMP-8: approximately 12 fold
Meprin β; read-out: IC50 Meprin β, selectivity testing, n = 3 Mean ± SD
  IC50: 70 ± 5 nM
